Measured values from different studies.
Lines come from different studies, so protocols differ.
MAOA: Amine oxidase [flavin-containing] A (MAOA, Homo sapiens, UniProt P21397)
HIPK4: Homeodomain-interacting protein kinase 4 (HIPK4, Homo sapiens, UniProt Q8NE63)
Rps6ka1: Ribosomal protein S6 kinase alpha-1 (Rps6ka1, Rattus norvegicus, UniProt Q63531)

Structure (SMILES) | target | assay | setting | measurement | result
COc1cc([N+](=O)[O-])ccc1NC(=O)c1ccc2c(c1)OCO2 | MAOA | enzyme activity, inhibitor | 1 µM, 20 min | inhibition | 1%
Cc1ccc(C(=O)Nc2ccc(CN3CCN(C)CC3)c(C(F)(F)F)c2)cc1C#Cc1cnc2cccnn12 | Cyclin-dependent kinase-like 2 (CDKL2, Homo sapiens, UniProt Q92772) | enzyme activity | 23.5 nM | remaining activity | 0%
O=C(Nc1ccc(OC(F)(F)F)cc1)c1ccccc1 | MAOA | enzyme activity, inhibitor | 1 µM, 20 min | inhibition | 24%
COc1cccc(CCNc2nc3cc(C(=O)O)ccc3c3cncnc23)c1 | HIPK4 | enzyme activity, inhibitor, radiometric | 1 µM | remaining activity | 135%
O=C(c1ccc(Cl)cc1)N(Cc1ccccc1)C1CCCCC1 | Alpha-1A adrenergic receptor (ADRA1A, Homo sapiens, UniProt P35348) | cell-free assay | 10 µM | inhibition | 17%
COc1cccc(Nc2nc3cc(C(=O)O)ccc3c3cnccc23)c1 | Homeodomain-interacting protein kinase 3 (HIPK3, Homo sapiens, UniProt Q9H422) | enzyme activity, inhibitor, radiometric | 1 µM | remaining activity | 8%
O=C(Nc1ccc([N+](=O)[O-])cc1Cl)c1ccc2ccccc2c1O | MAOA | enzyme activity, inhibitor | 1 µM, 20 min | inhibition | -4%
O=C(O)c1ccc2c(c1)nc(NCCc1cccc(F)c1)c1ccncc12 | HIPK4 | enzyme activity, inhibitor, radiometric | 1 µM | remaining activity | -10%
CCCOc1ccc(OC)c(F)c1C(=O)c1ccc(C(=O)N[C@@H]2CNC[C@H]2NC(=O)c2ccc3[nH]ncc3c2)cc1 | Rps6ka1 | enzyme activity, inhibitor | 0.5 µM | remaining activity | 77%
COc1cc(Cl)c(C(=O)N[C@@H](CN[C@H]2CC[C@@H](N)CC2)Cc2ccc(C#N)cc2)cc1-c1ccc(CN[C@H](C)c2ccc(C)cc2)o1 | Wee1-like protein kinase 2 (WEE2, Homo sapiens, UniProt P0C1S8) | enzyme activity, inhibitor | 1 µM | remaining activity | 89%
Nc1ncnc2occ(-c3ccc(NC(=O)Nc4cc(C(F)(F)F)ccc4F)cc3)c12 | Uncharacterized serine/threonine-protein kinase SBK3 (SBK3, Homo sapiens, UniProt P0C264) | cell-free assay, inhibitor | 20 µM | remaining signal | 74%
Oc1cccc(Nc2nc(-c3ccc(F)cc3F)cs2)c1 | Kappa-type opioid receptor (Oprk1, Rattus norvegicus, UniProt P34975) | ligand displacement, radioligand | 10 µM | inhibition | 83%
O=C(Nc1ccc([N+](=O)[O-])cc1Cl)c1cc2ccccc2cc1O | MAOA | enzyme activity, inhibitor | 1 µM, 20 min | inhibition | -2%
Cc1ccc(NC(=O)c2ccc(C)c(C(F)(F)F)c2)cc1C#Cc1nn(C2CCC(O)CC2)c2ncnc(N)c12 (stereo not shown) | Rps6ka1 | cell-free assay | 10 µM | remaining signal | 20%
O=C(Nc1ccc([N+](=O)[O-])cc1)c1ccc([N+](=O)[O-])cc1Cl | MAOA | enzyme activity, inhibitor | 1 µM, 20 min | inhibition | 13%
NNCCc1ccc(NC(=O)CCCc2ccccc2)cc1 | MAOA | enzyme activity, inhibitor | – | KI (inactivation) | 2600 nM
